WT yeast gro inh: growth inhibition of WT strain, primary screen, mitochondrial fusion inhibitor project, WT and mutant strains, chemical genetic; mitochondrial fusion phenotypic screen; inhibition, % at 10 µM; actives 2.1% (n = 190,000); in the data active means inhibition above about 58%; tested in S. cerevisiae
L major viab: Leishmania major promastigote growth inhibition, primary screen; Leishmania major promastigotes, resazurin fluorescence viability; inhibition, % at 10 µM; actives 9% (n = 200,000); AID 1063, 2008;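 further: promastigotes grown with compound for 44 hours at 28 °C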
Diaph inh CS: diaphorase inhibitors and chemical oxidizers, primary screen, counter-screen for diaphorase-coupled primary assays, biochemical, uHTS, resorufin fluorescence. diaphorase resazurin-to-resorufin fluorescence, NADH, 16 min; bacterial (C. kluyveri) enzyme, not human. inhibition, % at 20 µM. actives 0.69% (n = 190,000);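 active means primary screen inhibition at 20 µM above a set limit, cut at about 50% in these data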
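Test system: diaphorase enzyme from Clostridium kluyveri; amount: diaphorase at 0.14 U/mL in enzyme working solution; detection: fluorescence of resorufin formed from resazurin, Ex 544/Em 590 nm; times: reaction incubation of 16 min at room temperature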
Diaph act CS: compounds boosting diaphorase resazurin reduction – biochemical, uHTS, resorufin fluorescence, counter-screen for diaphorase-coupled primary assays, primary screen; actives 0.005% (n = 190,000); AID 1229, 2008; activation factor at 20 µM; Diaphorase/resazurin coupled assay, 16 min; active compounds read high; 1 = vehicle wells, 0 = NADH-free wells;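 active means diaphorase activity raised at least twofold by the compound at 20 µM; inactive means activation factor below 2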
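Assay system: bacterial diaphorase enzyme (C. kluyveri) / Input: enzyme 0.07 U/mL final / Medium: 50 mM HEPES pH 7.4 with 4.542 mM MgCl2, 0.005% Tween 20 / Doses: single compound dose of 20 µM, 1% DMSO final / Incubation: 16 min enzyme reaction, ambient temperature / Signal: fluorescence, excitation 544 nm and emission 590 nm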
G6PDH counter: L. mesenteroides G6PDH inhibitors, counter-screen for G6PDH-coupled screening assays, biochemical, Leuconostoc mesenteroides enzyme; inhibition, % at 5 µM; Purified L. mesenteroides G6PDH, diaphorase/resazurin coupled fluorescence, 45 min; actives 0.12% (n = 200,000); AID 1020, 2008
Hits are given with their value; i = inactive; nt = not tested or not shown. The list is not random: actives were taken first. Their share in the collection is about 11%. Unless noted, no stated cut-off is given here; in the data, active means inhibition above about 50%; inactive means the rest.

SMILES	WT yeast gro inh	L major viab	Diaph inh CS	Diaph act CS	G6PDH counter
O=C(Cn1ncc2c3ccccc3n(Cc3ccc(F)cc3)c2c1=O)N1CCC2(CC1)OCCO2	i	i	i	i	i
CN1CCN(c2c[nH]c(=O)[nH]c2=O)CC1	i	i	i	i	i
CSc1ccccc1C(=O)C1CCCN(Cc2ccncc2)C1 (stereo unspecified)	i	71	i	i	i
COc1ccc(O)c(CN2CCCC(C(=O)c3ccccc3SC)C2)c1 (stereo unspecified)	i	i	i	i	i
O=C1NC(=O)C(CCc2ccncc2)(Cc2cccc(Cl)c2Cl)C(=O)N1c1ccc(Br)cc1 (stereo unspecified)	75	92	i	i	i
C=CCN1C(=O)/C(=C\c2ccc(N3CCOCC3)o2)C(=O)NC1=S	i	i	i	i	i
Cc1cc(C=C2C(=O)NC(=S)NC2=O)c(C)n1C1CCCC1	i	63	i	i	i
O=C(c1ccccc1)C(CN1CCCC1)c1ccccc1 (stereo unspecified)	i	100	i	i	i
Cc1cccc(OCC(=O)N2CCN(Cc3cccnc3)CC2)c1	i	i	nt	nt	i
CC(Cc1ccccc1Sc1ccc(O)cc1)N(C)C (stereo unspecified)	i	101	i	i	i
Cc1ccc(N2C(=O)NC(=O)/C(=C\C=C\c3ccco3)C2=O)cc1C	i	100	i	i	i
O=C1NC(=S)N(C2CC2)C(=O)/C1=C/c1ccc2c(c1)CCN2CCCCl	i	74	i	i	i
O=c1[nH]c(O)c(N=Nc2cc([N+](=O)[O-])ccc2O)c(=O)[nH]1	i	i	66	i	i
Cc1cc(S(=O)(=O)NC(C)C)ccc1OCC(=O)N1CCN(Cc2ccc3c(c2)OCO3)CC1	i	96.0	i	i	i
CCn1c(O)c(C=Nc2ccc(S(N)(=O)=O)cc2)c(=O)[nH]c1=S	i	56.4	i	i	i
COc1ccccc1CN1CCCC(C(=O)c2ccccc2SC)C1 (stereo unspecified)	i	68	i	i	i
Cc1ccc(S(=O)(=O)Cc2ccc(C(=O)N3CCC4(CC3)OCCO4)o2)cc1	i	i	i	i	i
COc1ccc(Cn2c(N)c(C(=O)NCc3ccco3)c3nc4ccccc4nc32)cc1OC	i	59.3	i	i	i
Cc1ccc2c(c1)C1CN(C)CCC1N2C(=O)Nc1cccc(C(F)(F)F)c1 (stereo unspecified)	i	50.3	i	i	i
CC(N)Cc1ccccc1Sc1ccc(O)cc1 (stereo unspecified)	i	88	i	i	i
CCCCN1C(=O)/C(=C/c2ccc(N3CCCCCC3)cc2)C(=O)NC1=S	i	59	i	i	i
CC(Cc1ccccc1Sc1ccccc1)N(C)C (stereo unspecified)	i	100	i	i	i
C=CCN1C(=O)/C(=C/c2ccc3c(c2)CCCN3CCC)C(=O)NC1=S	i	91	i	i	i
CC[n+]1c(SC)ccc2cc(OC)ccc21	70.9	i	i	i	i
O=C(NC(C(Cl)Cl)N1CCOCC1)c1ccccc1 (stereo unspecified)	i	i	i	i	i
SMILES	WT yeast gro inh	L major viab	Diaph inh CS	Diaph act CS	G6PDH counter
CC(Cc1ccccc1)NCc1ccccc1O (stereo unspecified)	i	i	i	i	i
CCC(C)N1C(=O)/C(=C\c2ccc(N3CCCCCC3)cc2)C(=O)NC1=S (stereo unspecified)	i	93	i	i	i
O=C(Cc1ccccc1)OCCN1CCCCC1	i	i	i	i	i
CC(=O)N(C1=NCCCS1)c1ccccc1Cl	i	69.2	i	i	i
Cc1nn(-c2ccccc2)c(Cl)c1C1C(C#N)=C(N)Oc2c1c(=O)oc1ccccc21 (stereo unspecified)	i	i	i	i	i
O=P(O)(O)C12CC3CC(CC(C3)C1)C2	i	i	i	i	i
COc1ccc(OC)c(N2C(=O)NC(=O)/C(=C/c3ccc([N+](=O)[O-])s3)C2=O)c1	i	96.8	i	i	i
CCOP(=O)(OCC)C(NC(=O)CC(C)C)C(Cl)(Cl)Cl (stereo unspecified)	i	i	i	i	i
CSCCC(N=Cc1c(O)n(-c2ccc(Cl)cc2)c(=O)[nH]c1=O)C(=O)OC(C)(C)C (stereo unspecified)	i	i	i	i	i
Nc1ccc2c(c1)oc1ccccc12	i	i	i	i	i
CCC(=O)Nc1ccc(N2CCN(CC)CC2)c(Cl)c1	70	i	i	i	i
Cc1cc(N2CCOCC2)ccc1/C=C1\C(=O)NC(=O)N(c2ccccc2)C1=O	i	i	nt	nt	i
Cc1ccc2c(c1)C1CN(C)CCC1N2S(=O)(=O)c1ccccc1 (stereo unspecified)	i	i	i	i	i
Cc1ccc2c(c1)C1CN(C)CCC1N2C(=O)c1ccc(Br)o1 (stereo unspecified)	i	i	i	i	i
CCn1c(O)c(C=Nc2ccc(S(N)(=O)=O)cc2)c(=O)n(CC)c1=S	i	i	i	i	i
O=C(C1CCN(S(=O)(=O)c2ccccc2)CC1)N1CCC2(CC1)OCCO2	i	i	i	i	i
CN(C)C(Cc1ccccc1)C(=O)c1ccccc1 (stereo unspecified)	i	i	i	i	i
Cc1ccc2c(c1)=C/C(=C\c1c(O)[nH]c(=S)[nH]c1=O)C(=O)N=2	i	i	53.5	i	i
Fc1ccc(C2=CCN(C(c3cccs3)c3nnnn3CCc3ccccc3)CC2)cc1 (stereo unspecified)	i	100	i	i	i
C=CCNC(=O)c1c(N)n(CCN2CCOCC2)c2nc3ccccc3nc12	i	i	i	i	i
CN1CCN(Cc2ccccc2Sc2ccccc2)CC1	i	100	i	i	i
Cc1ccc2c(c1)[C@@H]1CN(C)CC[C@@H]1N2C(=O)Nc1cccc(C(F)(F)F)c1	i	81.1	i	i	i
CN1CCN(Cc2nc3ccccc3c(=O)[nH]2)CC1	i	i	i	i	i
Nc1c(C(=O)NCc2ccco2)c2nc3ccccc3nc2n1CCN1CCCCC1	i	64.5	i	i	i
CC(C)OC(=O)c1c(N)n(Cc2ccco2)c2nc3ccccc3nc12	i	56.3	nt	nt	nt
CCn1c(=O)cc(OCC(=O)N2CCN(Cc3ccc4c(c3)OCO4)CC2)c2ccccc21	i	i	i	i	i
Cc1ccc2c(c1)C1CN(C)CCC1N2C(=O)c1cn(-c2ccccc2)nc1-c1ccccc1 (stereo unspecified)	86.1	53.2	i	i	i
NC(=O)c1ccc(N=Nc2c(O)[nH]c(=O)[nH]c2=O)cc1	i	i	i	i	i
CCN1C(=O)/C(=C/c2ccc3c(c2)CCN3CCCCl)C(=O)NC1=S	i	100	i	i	i
CCOC(=O)C(=CNc1ccc(C(O)(C(=O)OCC)C(F)(F)F)cc1C)C(=O)OCC (stereo unspecified)	i	55	i	i	i

Compound activity: PubChem BioAssay, several laboratories
